The values that follow come from ChEMBL document CHEMBL1156791, “Antimicrobial activity of small beta-peptidomimetics based on the pharmacophore model of short cationic antimicrobial peptides” (J Med Chem, 2010).

Data set [1] is described as follows: Stability in aqueous solution at pH7.4 after 48 hrs. The note with it: buffer, pH 7.4, 48 h. Format: physicochemical.
Data set [2] concerns Escherichia coli. Nature of the data set: Antimicrobial activity against Escherichia coli ATCC 25922. Format: functional.
A short description of data set [3]: Stability in presence of alpha-chymotrypsin after 48 hrs. Format: ADME. In a few lines:
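Digestion with α-chymotrypsin (2 μg/mL final) of 100 μg/mL compound in 100 mM Tris-HCl with 10 mM CaCl2. Aliquots taken at 0, 15, 30, 60, 120, 240 min, 24 and 48 h. Quenched with 10% acetic acid plus atenolol external standard, then quantified by LC-MS/MS in positive MRM mode, in duplicate. Remaining compound expressed relative to enzyme-free control.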

A short description of data set [4]: Hemolytic activity in human RBC assessed as hemolysis at 1000 ug/ml after 1 hr. Format: ADME, cell-based. Conditions: erythrocyte.

Values after ≈ are worked out from the molar mass of the structure shown.

As for `N=C(N)NCCC[C@H](NC(=O)C(CN)(CCC1CCCCC1)CCC1CCCCC1)C(N)=O`, in data set [1], the Stability entry is on record as “Stable”. In data set [2], this molecule came in with an MBC of 289 µM (≈ 134 µg/mL) and an MIC of 144 µM (≈ 66.9 µg/mL). In data set [3], the Stability result was “Stable”. Further, in data set [4], the Activity result is “Non-toxic”.
